Test results reported in ChEMBL document CHEMBL3792362 (Bioorg Med Chem Lett, 2016).
Active and inactive are the calls of the source. The rule behind the calls is not given here.

Experiments:
U-937 [1] = test: Inhibition of LPS/IFN-gamma-induced PGE2 production in PMA-treated human U937 cells at 25 uM after 17 to 20 hrs by enzyme immunoassay relative to control; assay type: functional
Summary of the method: (§1)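 Cells (5 × 10⁵/well) attached 24 h, then stimulated with recombinant IFN-γ 100 U/mL and LPS 2 µg/mL with or without compound (DMSO vehicle, 0.1% final), 17–20 h at 37 °C, 5% CO₂. U937 were first differentiated with 200 nM PMA for 24 h, then serum-free overnight. Supernatant PGE₂ quantified against standard curves; dose-response 0.78–50 µM, means ± SD of three samples.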

RAW264.7 [2] = test: Inhibition of LPS/IFN-gamma-induced PGE2 production in mouse RAW264.7 cells at 25 uM after 17 to 20 hrs by enzyme immunoassay relative to control; assay type: functional; summary of the method: as §1
RAW264.7 [3] = test: Inhibition of LPS/IFN-gamma-induced nitric oxide production in mouse RAW264.7 cells at 25 uM relative to control; assay type: functional
[4] = Cytotoxicity against mouse RAW264.7 cells assessed as cell viability at 25 uM by MTT assay relative to control; assay type: cell-based; conditions: read-out: Activity
Summary of the method: (§2)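 After 17–20 h stimulation with 100 U/mL IFN-γ plus 2 µg/mL LPS (±compound, DMSO final 0.1%) at 37 °C, 5% CO₂, supernatant removed; MTT (5 mg/mL stock, 20 µL) added, 4 h at 37 °C; formazan dissolved in DMSO, absorbance at 570 nm. U937 were PMA-differentiated (200 nM, 24 h), then serum-free overnight; RAW264.7 grown in DMEM/10% FBS.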

[5] = Cytotoxicity against PMA-treated human U937 cells assessed as cell viability at 25 uM by MTT assay relative to control; assay type: cell-based, U-937; conditions: read-out: Activity; summary of the method: as §2
U-937 [6] = test: Inhibition of LPS/IFN-gamma-induced PGE2 production in PMA-treated human U937 cells at 5 uM after 17 to 20 hrs by enzyme immunoassay relative to control; conditions: U-937, read-out: INH
[7] = Cytotoxicity against mouse RAW264.7 cells assessed as cell viability at 5 uM by MTT assay relative to control
U-937 [8] = test: Inhibition of LPS/IFN-gamma-induced PGE2 production in PMA-treated human U937 cells after 17 to 20 hrs by enzyme immunoassay; assay type: functional, cell-based; summary of the method: as §1
RAW264.7 [9] = test: Inhibition of LPS/IFN-gamma-induced PGE2 production in mouse RAW264.7 cells at 5 uM after 17 to 20 hrs by enzyme immunoassay relative to control; conditions: RAW264.7, read-out: INH
RAW264.7 [10] = test: Inhibition of LPS/IFN-gamma-induced PGE2 production in mouse RAW264.7 cells after 17 to 20 hrs by enzyme immunoassay; assay type: functional, cell-based; summary of the method: as §1
[11] = Cytotoxicity against PMA-treated human U937 cells assessed as cell viability at 5 uM by MTT assay relative to control
[12] = molecular target: T1, Prostaglandin G/H synthase 1 (Ovis aries) (UniProt P05979); test: Inhibition of ovine COX1 at 25 uM by ELISA relative to control
T1 sequence (whole entry): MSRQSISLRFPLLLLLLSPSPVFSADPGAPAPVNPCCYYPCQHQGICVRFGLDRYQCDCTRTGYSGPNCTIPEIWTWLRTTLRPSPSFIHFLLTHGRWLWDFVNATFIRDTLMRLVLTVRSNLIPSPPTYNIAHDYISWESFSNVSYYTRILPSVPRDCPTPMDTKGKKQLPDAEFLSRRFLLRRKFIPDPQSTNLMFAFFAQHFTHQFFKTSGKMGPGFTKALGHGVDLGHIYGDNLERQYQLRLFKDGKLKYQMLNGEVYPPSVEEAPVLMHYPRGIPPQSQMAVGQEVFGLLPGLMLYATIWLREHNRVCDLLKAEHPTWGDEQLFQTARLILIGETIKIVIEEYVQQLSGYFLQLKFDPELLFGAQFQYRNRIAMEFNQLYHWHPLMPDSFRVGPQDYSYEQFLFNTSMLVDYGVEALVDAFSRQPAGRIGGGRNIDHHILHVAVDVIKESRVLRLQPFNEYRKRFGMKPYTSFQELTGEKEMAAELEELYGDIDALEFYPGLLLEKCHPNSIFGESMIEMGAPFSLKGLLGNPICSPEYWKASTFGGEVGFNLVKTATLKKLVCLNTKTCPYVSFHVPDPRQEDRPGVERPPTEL
Summary of the method: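 COX-1 (ovine) inhibition measured with a commercial ovine/human COX inhibitor screening ELISA kit per manufacturer's protocol; prostaglandin concentrations read on a microplate reader and calculated from standard curves.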

[13] = Inhibition of COX in CD1 mouse epidermal cytosolic fractions using [14C]arachidonic acid as substrate assessed as PGE2, PGF2alpha, and PGD2 formation by TLC/liquid scintillation spectrometry method
[14] = Inhibition of COX in CD1 mouse epidermal microsomes using [14C]arachidonic acid as substrate assessed as PGE2, PGF2alpha, and PGD2 formation by TLC/liquid scintillation spectrometry method; parameters: species or system Skin epidermis

IC50 (U-937 [8]) [µM]	IC50 (RAW264.7 [10]) [µM]	inhibition [12]	IC50 [13] [µM]	IC50 [14] [µM]	Compound	inhibition at 25 µM (U-937 [1]) [%]	inhibition at 25 µM (RAW264.7 [2]) [%]	inhibition (RAW264.7 [3])	viability at 25 µM [4] [%]	viability at 25 µM [5] [%]	inhibition at 25 µM (RAW264.7 [3]) [%]	inhibition at 5 µM (U-937 [6]) [%]	viability at 5 µM [7] [%]	inhibition at 5 µM (RAW264.7 [9]) [%]	viability at 5 µM [11] [%]	inhibition (U-937 [8])
–	–	–	–	–	Cc1ccc(/C=C2\CCC/C(=C\c3cccc4ccccc34)C2=O)cc1	66	74	inactive	100	94	–	–	–	–	–	–
–	–	–	–	–	CCN(CC)c1ccc(/C=C2\CCC/C(=C\c3ccc(O)c(OC)c3)C2=O)cc1	85	95	–	< 50	100	100	–	–	–	–	–
–	–	–	–	–	COC(=O)[C@@H](N)CCCNC(=N)N[N+](=O)[O-] [L-NAME]	–	–	–	–	–	53	–	–	–	–	–
< 0.078	< 0.078	–	–	–	CS(=O)(=O)Nc1ccc([N+](=O)[O-])cc1Oc1ccccc1 [NIMESULIDE]	–	–	–	–	–	–	89	100	66	100	–
0.95	0.78	inactive	–	–	COc1ccc(/C=C2\CCC/C(=C\c3ccc(O)c(OC)c3)C2=O)cc1	86	96	–	< 50	100	100	–	–	–	–	–
–	–	–	–	–	CCN(CC)c1ccc(/C=C2\CCC/C(=C\c3ccc(-c4ccc(F)cc4)cc3)C2=O)cc1	72	65	inactive	94	100	–	–	–	–	–	–
–	–	–	–	–	COc1cccc(/C=C2\CCC/C(=C\c3ccc(-c4ccc(F)cc4)cc3)C2=O)c1OC	68	51	inactive	90	98	–	–	–	–	–	–
–	–	–	–	–	O=C1/C(=C/c2ccc(Br)cc2)CCC/C1=C\c1ccc(-c2ccc(F)cc2)cc1	66	53	inactive	92	98	–	–	–	–	–	–
0.92	1.9	inactive	–	–	COc1cc(/C=C2\CCC/C(=C\c3ccc(O)cc3)C2=O)ccc1O	88	96	–	< 50	100	100	–	–	–	–	–
–	–	–	–	–	O=C1/C(=C/c2ccc(-c3ccc(F)cc3)cc2)CCC/C1=C\c1ccc(Cl)c(Cl)c1	76	59	inactive	100	94	–	–	–	–	–	–
–	–	–	–	–	COc1cccc(/C=C2\CCC/C(=C\c3ccc(Cl)c(Cl)c3)C2=O)c1OC	58	73	–	77	100	90	–	–	–	–	–
–	–	–	–	–	COc1cc(/C=C2\CCC/C(=C\c3ccc(Br)cc3)C2=O)ccc1O	87	96	–	< 50	100	100	–	–	–	–	–
–	–	–	–	–	COc1cc(/C=C2\CCC/C(=C\c3ccc(C)cc3)C2=O)ccc1O	85	95	–	< 50	100	100	–	–	–	–	–
–	–	–	–	–	Cc1ccc(/C=C2\CCC/C(=C\c3ccc(Cl)c(Cl)c3)C2=O)cc1	68	64	–	95	100	71	–	–	–	–	–
3.44	12	inactive	–	–	COc1cccc(/C=C2\CCC/C(=C\c3ccc(C)cc3)C2=O)c1OC	83	83	–	100	100	95	–	–	–	–	Dose-dependent effect
1.65	4.86	inactive	–	–	Cc1ccc(/C=C2\CCC/C(=C\c3ccc(C)o3)C2=O)cc1	84	92	–	83	98	99	–	–	–	–	Dose-dependent effect
1.88	16	inactive	5	52	COc1cc(/C=C/C(=O)CC(=O)/C=C/c2ccc(O)c(OC)c2)ccc1O [CURCUMIN]	94	78	–	90	95	85	–	–	–	–	–
